ChEMBL document CHEMBL4342521 (J Med Chem, 2020)
The source made the active and inactive calls. The rule behind the calls is not given here.

Assays:
MOLT-4 = test: Antiproliferative activity against human MOLT4 cells assessed as reduction in cell viability after 48 hrs by CellTiter-Blue assay; assay type: functional; conditions: MOLT-4, 48 h, read-out: LC50 (the source's name)
Summary of the method: (§1)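 Cells grown in RPMI1640 with 10% FBS at 37 °C, 5% CO₂. 5,000–10,000 cells/well were pre-incubated overnight, and a time-zero CellTiter-Blue read was taken. Six 10-fold dilutions (top final 10 μM) were applied for 48 h, followed by 0.125 mg/mL CellTiter-Blue for 2–4 h. Resorufin fluorescence was read at ex 560/em 590 nm. […] Triplicates.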

Histone deacetylase 7 = Histone deacetylase 7 (Homo sapiens, UniProt Q8WUI4); test: (§2) Inhibition of recombinant human N-terminal GST-tagged HDAC7 (518 to end residues) expressed in baculovirus infected Sf9 cells using Boc-Lys (trifluoroacetyl)-AMC as substrate preincubated for 1 hr followed by substrate addition and measured after 2 hrs by fluorescence based micro plate reader analysis
M14 = test: Antiproliferative activity against human M14 cells assessed as reduction in cell viability after 48 hrs by CellTiter-Blue assay; assay type: functional; conditions: M14, 48 h, read-out: LC50 (the source's name); summary of the method: as §1
UACC-257 = test: Antiproliferative activity against human UACC257 cells assessed as reduction in cell viability after 48 hrs by CellTiter-Blue assay; assay type: functional; conditions: UACC-257, 48 h, read-out: LC50 (the source's name)
Summary of the method: (§3)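 NCI-60 panel lines grown in RPMI1640 with 10% FBS at 37 °C, 5% CO₂. Seeded at 5,000–10,000 cells/well and pre-incubated overnight. Exposed for 48 h to six 10-fold dilutions (top final 10 μM), with a time-zero plate read at dosing. CellTiter-Blue (0.125 mg/mL) for 2–4 h, fluorescence 560/590 nm, triplicate curves.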

RXF 393 = test: Antiproliferative activity against human RXF393 cells assessed as reduction in cell viability after 48 hrs by CellTiter-Blue assay; assay type: functional; conditions: RXF 393, 48 h, read-out: LC50 (the source's name); summary of the method: as §1
[1] = biological target: Matrix metalloproteinase-9 (Homo sapiens) (UniProt P14780); test: Inhibition of MMP-9 (unknown origin) at 10 to 50 uM incubated for 10 to 15 mins and measured after 2 hrs by fluorescence based assay
Summary of the method: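 MMP-2/MMP-9 in activation buffer with test agent (final 50 and 10 μM), 10–15 min incubation, then fluorogenic substrate added. Incubated 2 h at 37 °C; fluorescence read at 320/405 nm. Kit MMP inhibitor was the positive control.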

MDA-MB-231 = test: Antiproliferative activity against human MDA-MB-231 cells assessed as reduction in cell viability after 48 hrs by CellTiter-Blue assay; assay type: functional; conditions: MDA-MB-231, 48 h, read-out: LC50 (the source's name); summary of the method: as §1
EKVX = test: Antiproliferative activity against human EKVX cells assessed as reduction in cell viability after 48 hrs by CellTiter-Blue assay; assay type: functional; conditions: read-out: LC50 (the source's name); summary of the method: as §1
[2] = Half life in CD1 mouse at 5 mg/kg, iv after 24 hrs by LC-MS/MS analysis; assay type: ADME, organism-based; conditions: in vivo
Summary of the method: (§4)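 Male CD-1 mice, fasted overnight, 3 per route; compound in PBS with 5% DMSO, iv bolus 5 mg/kg or oral gavage 20 mg/kg. Blood sampled at 5, 15, 30 min and 1–24 h. Plasma protein-precipitated with acetonitrile plus internal standard, quantified by LC-MS/MS (MRM). AUC by linear trapezoidal method; parameters by non-compartmental analysis.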

[3] = AUC (0 to infinity) in CD1 mouse at 20 mg/kg, po via gavage after 24 hrs by LC-MS/MS analysis; assay type: ADME, organism-based; parameters: dose 20 mg/kg, time infinity, route oral; conditions: in vivo; summary of the method: as §4
TK-10 = test: Antiproliferative activity against human TK10 cells assessed as reduction in cell viability after 48 hrs by CellTiter-Blue assay; assay type: functional; conditions: TK-10, 48 h, read-out: LC50 (the source's name); summary of the method: as §3
Histone deacetylase 5 = Histone deacetylase 5 (Homo sapiens, UniProt Q9UQL6); test: Inhibition of recombinant human HDAC5 using Boc-Lys (trifluoroacetyl)-AMC as substrate preincubated for 1 hr followed by substrate addition and measured after 2 hrs by fluorescence based micro plate reader analysis
Summary of the method: (§5)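 Recombinant enzyme was preincubated with serially varied inhibitor for 1 h at 30 °C. Boc-Lys(trifluoroacetyl)-AMC was then added to a final 50 μM and incubated 2 h at 30 °C. The reaction was stopped with developer containing trypsin and TSA, and fluorescence (ex 360/em 460 nm) was read 30 min later. Inhibition was taken relative to control wells and fitted to a variable-slope log(inhibitor) curve. Values are the mean of at least three experiments.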

K562 = test: Antiproliferative activity against human K562 cells assessed as reduction in cell viability after 48 hrs by CellTiter-Blue assay; assay type: functional; conditions: K562, 48 h, read-out: LC50 (the source's name); summary of the method: as §1
HCT-15 = test: Antiproliferative activity against human HCT15 cells assessed as reduction in cell viability after 48 hrs by CellTiter-Blue assay; assay type: functional; conditions: HCT-15, 48 h, read-out: LC50 (the source's name); summary of the method: as §1
[4] = Oral bioavailability in CD1 mouse at 20 mg/kg dosed via gavage after 24 hrs by LC-MS/MS analysis; assay type: ADME, organism-based; conditions: in vivo
Summary of the method: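 Male CD-1 mice (n = 3) were fasted overnight and given compound in PBS with 5% DMSO, 5 mg/kg iv bolus or 20 mg/kg by gavage. Blood was sampled from 5 min to 24 h. Plasma was protein-precipitated with acetonitrile containing internal standard and quantified by LC-MS/MS (MRM). AUC was calculated by the linear trapezoidal method and parameters by non-compartmental analysis.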

U-251 = test: Antiproliferative activity against human U251 cells assessed as reduction in cell viability after 48 hrs by CellTiter-Blue assay; assay type: functional; conditions: U-251, 48 h, read-out: LC50 (the source's name); summary of the method: as §3
NCI-H460 = test: Antiproliferative activity against human NCI-H460 cells assessed as reduction in cell viability after 48 hrs by CellTiter-Blue assay; assay type: functional; conditions: NCI-H460, 48 h, read-out: LC50 (the source's name); summary of the method: as §1
HL-60 = test: Effect on c-Flip protein degradation in p53 null human HL60 cells harboring wild type FLT3 at 50 to 200 nM after 24 hrs by Western blot analysis; assay type: functional, cell-based
Summary of the method: (§6)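 Cells (1,500,000 per well) grown 12 h, then drug-treated as specified. Lysed in RIPA buffer, sonicated, centrifuged, protein normalized by BCA. Run on 4–12% Bis-Tris gels in MES, transferred, probed overnight at 4 °C with primary antibodies at 1/1000. Actin served as reference for LC3-II quantitation.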

RS4-11 = test: Effect on LC3 degradation in human RS4:11 cells harboring wild type p53/FLT3 at 50 to 200 nM after 24 hrs by Western blot analysis; assay type: functional, cell-based; summary of the method: as §6
Histone deacetylase 9 = Histone deacetylase 9 (Homo sapiens, UniProt Q9UKV0); test: as §2, with “C-terminal His-tagged HDAC9 (604” for “N-terminal GST-tagged HDAC7 (518”, “1066” for “end”; summary of the method: as §5
MOLM-14 = test: Antiproliferative activity agaisnt human MOLM14 cells expressing wild type p53/FLT3-ITD mutant assessed as cell death at 10 uM after 48 hrs by CellTiter-blue assay; assay type: functional, cell-based
DU-145 = test: Antiproliferative activity against human DU145 cells assessed as reduction in cell viability after 48 hrs by CellTiter-Blue assay; assay type: functional; conditions: DU-145, 48 h, read-out: LC50 (the source's name); summary of the method: as §1

Chain of Matrix metalloproteinase-9 (Homo sapiens) (P14780 whole entry): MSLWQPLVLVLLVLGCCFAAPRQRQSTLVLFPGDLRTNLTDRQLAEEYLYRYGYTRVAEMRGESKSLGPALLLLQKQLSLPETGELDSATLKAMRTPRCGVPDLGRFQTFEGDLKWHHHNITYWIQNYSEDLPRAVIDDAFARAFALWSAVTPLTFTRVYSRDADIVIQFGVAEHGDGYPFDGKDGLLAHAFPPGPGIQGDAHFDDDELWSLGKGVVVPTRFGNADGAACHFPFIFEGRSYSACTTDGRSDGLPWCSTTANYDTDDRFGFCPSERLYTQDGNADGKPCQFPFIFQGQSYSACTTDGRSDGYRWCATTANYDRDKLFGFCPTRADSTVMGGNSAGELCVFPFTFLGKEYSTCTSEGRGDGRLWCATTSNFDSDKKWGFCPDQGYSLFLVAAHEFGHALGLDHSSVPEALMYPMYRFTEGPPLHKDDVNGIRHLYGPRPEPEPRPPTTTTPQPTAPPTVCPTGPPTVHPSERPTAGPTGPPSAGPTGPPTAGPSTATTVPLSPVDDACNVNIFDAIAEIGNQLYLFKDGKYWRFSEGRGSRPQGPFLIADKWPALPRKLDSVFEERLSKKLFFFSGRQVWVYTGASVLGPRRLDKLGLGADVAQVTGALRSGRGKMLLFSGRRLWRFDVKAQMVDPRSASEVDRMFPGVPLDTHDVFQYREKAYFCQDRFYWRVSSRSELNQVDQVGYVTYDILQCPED
Chain of Histone deacetylase 9 (Q9UKV0 whole entry): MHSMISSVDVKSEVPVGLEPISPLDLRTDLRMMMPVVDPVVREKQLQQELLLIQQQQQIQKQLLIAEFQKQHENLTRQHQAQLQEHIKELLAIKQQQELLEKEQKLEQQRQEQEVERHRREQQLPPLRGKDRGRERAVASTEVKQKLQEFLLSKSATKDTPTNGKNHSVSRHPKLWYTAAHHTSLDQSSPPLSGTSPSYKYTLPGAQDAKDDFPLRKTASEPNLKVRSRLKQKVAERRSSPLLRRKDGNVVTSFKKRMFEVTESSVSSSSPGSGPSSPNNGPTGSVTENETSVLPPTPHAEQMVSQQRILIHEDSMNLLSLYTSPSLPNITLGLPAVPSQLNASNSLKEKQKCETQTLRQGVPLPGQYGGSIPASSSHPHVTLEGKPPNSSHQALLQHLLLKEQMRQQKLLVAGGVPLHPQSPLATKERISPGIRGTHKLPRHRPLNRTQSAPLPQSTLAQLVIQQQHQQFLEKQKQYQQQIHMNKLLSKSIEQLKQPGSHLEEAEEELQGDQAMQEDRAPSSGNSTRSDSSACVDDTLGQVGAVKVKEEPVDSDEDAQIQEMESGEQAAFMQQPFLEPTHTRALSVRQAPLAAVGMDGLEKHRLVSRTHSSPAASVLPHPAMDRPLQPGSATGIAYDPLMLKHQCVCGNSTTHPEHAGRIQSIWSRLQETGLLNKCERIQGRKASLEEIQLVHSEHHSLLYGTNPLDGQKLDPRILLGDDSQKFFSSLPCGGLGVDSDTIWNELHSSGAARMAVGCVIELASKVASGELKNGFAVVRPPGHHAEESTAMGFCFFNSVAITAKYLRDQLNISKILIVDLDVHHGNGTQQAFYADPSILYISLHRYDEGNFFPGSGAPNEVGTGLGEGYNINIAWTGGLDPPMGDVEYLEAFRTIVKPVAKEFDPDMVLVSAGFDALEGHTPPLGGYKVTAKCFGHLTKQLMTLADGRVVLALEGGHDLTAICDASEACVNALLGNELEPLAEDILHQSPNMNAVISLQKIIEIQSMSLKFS
Chain of Histone deacetylase 5 (Q9UQL6 whole entry): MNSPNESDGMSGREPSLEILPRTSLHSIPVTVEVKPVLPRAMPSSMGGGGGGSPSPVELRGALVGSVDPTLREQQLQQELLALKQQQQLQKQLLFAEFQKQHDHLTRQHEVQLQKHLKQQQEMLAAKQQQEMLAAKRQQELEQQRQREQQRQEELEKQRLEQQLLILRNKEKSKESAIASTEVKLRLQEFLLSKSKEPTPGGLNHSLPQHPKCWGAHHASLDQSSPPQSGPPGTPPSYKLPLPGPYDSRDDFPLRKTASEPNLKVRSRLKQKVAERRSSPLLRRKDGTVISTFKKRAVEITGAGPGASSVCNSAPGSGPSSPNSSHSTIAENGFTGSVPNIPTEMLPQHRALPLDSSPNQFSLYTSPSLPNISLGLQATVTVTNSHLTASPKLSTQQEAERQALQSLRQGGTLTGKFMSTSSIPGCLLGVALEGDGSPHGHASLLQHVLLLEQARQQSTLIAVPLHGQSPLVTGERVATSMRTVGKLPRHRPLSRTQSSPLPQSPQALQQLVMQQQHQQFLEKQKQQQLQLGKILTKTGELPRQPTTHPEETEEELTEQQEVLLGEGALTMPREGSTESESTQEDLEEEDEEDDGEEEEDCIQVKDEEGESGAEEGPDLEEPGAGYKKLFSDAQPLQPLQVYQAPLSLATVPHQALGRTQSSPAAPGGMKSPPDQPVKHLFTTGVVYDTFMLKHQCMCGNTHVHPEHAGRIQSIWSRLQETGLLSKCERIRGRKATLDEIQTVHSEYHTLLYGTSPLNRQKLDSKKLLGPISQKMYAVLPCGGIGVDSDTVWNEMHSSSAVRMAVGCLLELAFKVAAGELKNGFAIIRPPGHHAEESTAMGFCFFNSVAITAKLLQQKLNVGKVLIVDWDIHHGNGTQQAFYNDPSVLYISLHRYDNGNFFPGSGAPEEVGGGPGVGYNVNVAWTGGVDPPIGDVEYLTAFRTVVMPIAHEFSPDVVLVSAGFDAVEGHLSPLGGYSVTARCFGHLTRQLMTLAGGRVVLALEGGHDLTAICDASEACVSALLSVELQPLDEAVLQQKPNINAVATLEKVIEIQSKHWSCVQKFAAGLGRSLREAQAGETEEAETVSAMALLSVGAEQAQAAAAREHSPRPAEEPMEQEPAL
Chain of Histone deacetylase 7 (Q8WUI4 whole entry): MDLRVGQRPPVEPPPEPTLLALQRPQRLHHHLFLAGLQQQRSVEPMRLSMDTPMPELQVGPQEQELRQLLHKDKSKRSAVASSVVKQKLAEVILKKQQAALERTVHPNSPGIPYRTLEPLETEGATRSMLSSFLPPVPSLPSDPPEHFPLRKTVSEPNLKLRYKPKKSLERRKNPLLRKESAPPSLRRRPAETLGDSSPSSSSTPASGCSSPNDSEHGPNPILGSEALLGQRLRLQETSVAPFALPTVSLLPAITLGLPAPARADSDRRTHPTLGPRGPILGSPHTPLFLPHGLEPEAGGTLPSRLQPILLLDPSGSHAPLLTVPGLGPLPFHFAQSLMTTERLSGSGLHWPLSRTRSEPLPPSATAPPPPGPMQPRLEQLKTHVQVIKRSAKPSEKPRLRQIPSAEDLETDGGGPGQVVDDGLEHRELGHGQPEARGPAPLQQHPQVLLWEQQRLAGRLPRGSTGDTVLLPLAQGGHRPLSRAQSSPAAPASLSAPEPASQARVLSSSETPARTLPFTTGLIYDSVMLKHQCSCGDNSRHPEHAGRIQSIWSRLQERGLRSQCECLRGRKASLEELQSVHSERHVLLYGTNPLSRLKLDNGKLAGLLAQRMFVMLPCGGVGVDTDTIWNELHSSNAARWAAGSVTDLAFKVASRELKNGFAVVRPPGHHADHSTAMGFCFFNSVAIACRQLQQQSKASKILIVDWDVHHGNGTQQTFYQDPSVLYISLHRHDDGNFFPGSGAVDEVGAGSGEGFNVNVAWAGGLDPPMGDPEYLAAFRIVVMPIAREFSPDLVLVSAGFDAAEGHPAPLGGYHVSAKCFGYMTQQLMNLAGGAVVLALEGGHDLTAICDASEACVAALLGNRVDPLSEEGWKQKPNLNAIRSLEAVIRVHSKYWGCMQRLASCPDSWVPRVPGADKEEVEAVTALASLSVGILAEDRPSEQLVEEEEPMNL

## CCCNNC(=O)/C=C/c1ccc(CNCCc2c(C)[nH]c3ccccc23)cc1.O=C(O)C(F)(F)F
MOLT-4
  CC50: > 10 µM
Histone deacetylase 7
  IC50: > 10 µM
M14
  CC50: > 10 µM
UACC-257
  CC50: > 10 µM
RXF 393
  CC50: 0.666 µM
[1]
  inhibition: inactive
MDA-MB-231
  CC50: > 10 µM
EKVX
  CC50: > 10 µM
[2]
  t1/2: 15.2 h
[3]
  AUC: 265 ng·h/mL
TK-10
  CC50: > 10 µM
Histone deacetylase 5
  IC50: > 10 µM
K562
  CC50: > 10 µM
HCT-15
  CC50: > 10 µM
[4]
  F: 19.8%
U-251
  CC50: 4.28 µM
NCI-H460
  CC50: > 10 µM
HL-60
  Activity: Active
RS4-11
  Activity: inactive
Histone deacetylase 9
  IC50: > 10 µM
MOLM-14
  Activity: Active
DU-145
  CC50: > 10 µM
